Results: ChEMBL document CHEMBL1208778, “Synthesis and anti-cancer activity of chalcone linked imidazolones” (2010)

Tests used:
Assay type in all cases: functional
[1] = tested on: MCF7; test: Cell cycle arrest in human MCF7 cells assessed as accumulation at S phase at 10 uM after 24 hrs by FACS analysis
Outline: (§1)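 MCF-7 breast carcinoma cells were exposed to 10 µM test compound for 24 h, with DMSO as the vehicle control. Cell-cycle distribution was read by FACS as the percentage of cells in G0, G1, S and G2/M.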

[2] = tested on: Malme-3M; test: Growth inhibition of human MALME-3M cells
Outline: (§2)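 Five-dose testing was run within the NCI (Bethesda) in vitro Anticancer Screen Program on a panel of 53 human tumour cell lines from nine cancer types. Growth inhibition is reported as GI50.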

[3] = tested on: OVCAR-3; test: Growth inhibition of human OVCAR-3 cells; outline: as §2
[4] = tested on: SN12C; test: Growth inhibition of human SN12C cells
Outline: (§3)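 Compounds that passed a preliminary screen were tested at five doses in the NCI (Bethesda) in vitro Anticancer Screen Program against a 53-line human tumour panel spanning leukemia, lung, colon, CNS, melanoma, ovarian, renal, prostate and breast. Growth inhibition is reported as GI50.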

[5] = tested on: U-251; test: Growth inhibition of human U251 cells; outline: as §3
[6] = tested on: NCI/ADR-RES; test: Growth inhibition of human NCI/ADR-RES cells; outline: as §2
[7] = tested on: SF-268; test: Growth inhibition of human SF268 cells; outline: as §2
[8] = tested on: HOP-62; test: Growth inhibition of human HOP62 cells; outline: as §2
[9] = tested on: LOX IMVI; test: Growth inhibition of human LOXIMVI cells; outline: as §2
[10] = tested on: HT-29; test: Growth inhibition of human HT-29 cells; outline: as §2
[11] = tested on: SK-OV-3; test: Growth inhibition of human SKOV3 cells; outline: as §3
[12] = tested on: RXF 393; test: Growth inhibition of human RXF393 cells; outline: as §2
[13] = tested on: SK-MEL-5; test: Growth inhibition of human SK-MEL-5 cells; outline: as §2
[14] = tested on: HOP-92; test: Growth inhibition of human HOP92 cells; outline: as §2
[15] = tested on: SNB-19; test: Growth inhibition of human SNB19 cells; outline: as §3
[16] = tested on: CAKI-1; test: Growth inhibition of human Caki1 cells; outline: as §2
[17] = tested on: KM12; test: Growth inhibition of human KM12 cells; outline: as §2
[18] = tested on: HCT-15; test: Growth inhibition of human HCT15 cells; outline: as §2
[19] = tested on: HCT-116; test: Growth inhibition of human HCT116 cells; outline: as §2
[20] = tested on: UACC-257; test: Growth inhibition of human UACC257 cells; outline: as §3
[21] = tested on: NCI-H226; test: Growth inhibition of human NCI-H226 cells; outline: as §2
[22] = tested on: SNB-75; test: Growth inhibition of human SNB75 cells; outline: as §3
[23] = tested on: TK-10; test: Growth inhibition of human TK10 cells; outline: as §3
[24] = tested on: UACC-62; test: Growth inhibition of human UACC62 cells; outline: as §3
[25] = tested on: A498; test: Growth inhibition of human A498 cells; outline: as §2
[26] = tested on: NCI-H522; test: Growth inhibition of human NCI-H522 cells; outline: as §2
[27] = tested on: MCF7; test: Cell cycle arrest in human MCF7 cells assessed as accumulation at G1 phase at 10 uM after 24 hrs by FACS analysis; outline: as §1
[28] = tested on: SK-MEL-28; test: Growth inhibition of human SK-MEL-28 cells; outline: as §2
[29] = tested on: SK-MEL-2; test: Growth inhibition of human SK-MEL-2 cells; outline: as §2
[30] = tested on: SF-539; test: Growth inhibition of human SF539 cells; outline: as §2
[31] = tested on: MCF7; test: Cell cycle arrest in human MCF7 cells assessed as accumulation at S phase at 30 uM after 24 hrs by FACS analysis
Outline: (§4)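 MCF-7 cells were treated at 30 µM for 24 h alongside a DMSO control. Fractions in G0, G1, S and G2/M phases were measured by FACS, and values are means of three experiments.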

[32] = tested on: ACHN; test: Growth inhibition of human ACHN cells; outline: as §2
[33] = tested on: MDA-MB-231; test: Growth inhibition of human MDA-MB-231 cells; outline: as §2
[34] = tested on: NCI-H23; test: Growth inhibition of human NCI-H23 cells; outline: as §2
[35] = tested on: OVCAR-8; test: Growth inhibition of human OVCAR8 cells; outline: as §2
[36] = tested on: MDA-MB-435; test: Growth inhibition of human MDA-MB-435 cells; outline: as §2
[37] = tested on: T47D; test: Growth inhibition of human T47D cells; outline: as §3
[38] = tested on: A549; test: Growth inhibition of human A549 cells; outline: as §2
[39] = tested on: NCI-H460; test: Growth inhibition of human NCI-H460 cells; outline: as §2
[40] = tested on: UO-31; test: Growth inhibition of human UO31 cells; outline: as §3
[41] = tested on: HCC 2998; test: Growth inhibition of human HCC2998 cells; outline: as §2
[42] = tested on: SF-295; test: Growth inhibition of human SF295 cells; outline: as §2
[43] = tested on: EKVX; test: Growth inhibition of human EKVX cells; outline: as §2
[44] = tested on: COLO 205; test: Growth inhibition of human COLO205 cells; outline: as §2
[45] = tested on: MCF7; test: Cell cycle arrest in human MCF7 cells assessed as accumulation at G2/M phase at 10 uM after 24 hrs by FACS analysis; outline: as §1
[46] = tested on: M14; test: Growth inhibition of human M14 cells; outline: as §2
[47] = tested on: OVCAR-4; test: Growth inhibition of human OVCAR4 cells; outline: as §2
[48] = tested on: MCF7; test: Cell cycle arrest in human MCF7 cells assessed as accumulation at G0 phase at 10 uM after 24 hrs by FACS analysis; outline: as §1
[49] = tested on: NCI-H322M; test: Growth inhibition of human NCI-H322M cells; outline: as §2
[50] = Growth inhibition of human RPMI8266 cells; outline: as §2
[51] = tested on: OVCAR-5; test: Growth inhibition of human OVCAR5 cells; outline: as §2
[52] = tested on: K562; test: Growth inhibition of human K562 cells; outline: as §2
[53] = tested on: MCF7; test: Cell cycle arrest in human MCF7 cells assessed as accumulation at G0 phase at 30 uM after 24 hrs by FACS analysis; outline: as §4
[54] = tested on: SW-620; test: Growth inhibition of human SW620 cells; outline: as §3
[55] = Growth inhibition of human Hs 578T cells; outline: as §2
[56] = tested on: MCF7; test: Growth inhibition of human MCF7 cells; outline: as §2
[57] = tested on: 786-0; test: Growth inhibition of human 786-0 cells; outline: as §2
[58] = tested on: MCF7; test: Cell cycle arrest in human MCF7 cells assessed as accumulation at G2/M phase at 30 uM after 24 hrs by FACS analysis; outline: as §4
[59] = tested on: PC-3; test: Growth inhibition of human PC3 cells; outline: as §2
[60] = tested on: BT-549; test: Growth inhibition of human BT549 cells; outline: as §2
[61] = tested on: MCF7; test: Cell cycle arrest in human MCF7 cells assessed as accumulation at G1 phase at 30 uM after 24 hrs by FACS analysis; outline: as §4

GI50 [3]: 1780 nM
GI50 [5]: 880 nM
GI50 [10]: 1280 nM
GI50 [11]: 4600 nM
GI50 [13]: 2030 nM
GI50 [18]: 1380 nM
GI50 [19]: 370 nM
GI50 [21]: 35200 nM
GI50 [26]: 1850 nM
GI50 [28]: 2030 nM
GI50 [29]: 2630 nM
GI50 [32]: 1820 nM
GI50 [33]: 5480 nM
GI50 [34]: 1630 nM
GI50 [35]: 2530 nM
GI50 [36]: 1860 nM
GI50 [37]: 3840 nM
GI50 [38]: 11800 nM
GI50 [39]: 1560 nM
GI50 [41]: 1640 nM
GI50 [44]: 1840 nM
GI50 [47]: 3570 nM
GI50 [49]: 2660 nM
GI50 [51]: 2640 nM
GI50 [52]: 1270 nM
GI50 [54]: 450 nM
GI50 [56]: 440 nM
GI50 [57]: 1610 nM
GI50 [59]: 6220 nM
GI50 [60]: 2590 nM
Compound: COc1ccc(-c2cn(-c3cccc(C(=O)/C=C/c4cc(OC)c(OC)c(OC)c4)c3)c(=O)[nH]2)cc1
Activity [1]: 21.47%
GI50 [2]: 1790 nM
GI50 [4]: 3500 nM
GI50 [6]: 1700 nM
GI50 [7]: 3210 nM
GI50 [8]: 5910 nM
GI50 [9]: 720 nM
GI50 [12]: 1920 nM
GI50 [14]: 14900 nM
GI50 [15]: 4380 nM
GI50 [16]: 3050 nM
GI50 [17]: 1420 nM
GI50 [20]: 3040 nM
GI50 [22]: 4590 nM
GI50 [23]: 3040 nM
GI50 [24]: 2060 nM
GI50 [25]: 4210 nM
Activity [27]: 60.66%
GI50 [30]: 2000 nM
Activity [31]: 8.45%
GI50 [40]: 1910 nM
GI50 [42]: 4950 nM
GI50 [43]: 4200 nM
Activity [45]: 14.08%
GI50 [46]: 1850 nM
Activity [48]: 3.79%
GI50 [50]: 920 nM
Activity [53]: 36.02%
GI50 [55]: 3390 nM
Activity [58]: 9.51%
Activity [61]: 46.02%
